Columns and labels:
[1] = Clearance in NMRI mouse at 0.2 mg/kg, iv; assay type: ADME, organism-based; design: dose 0.2 mg/kg, route intravenous; conditions: in vivo
Outline: (§1)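 Female NMRI mice (n = 5) given a single iv bolus (0.2 mg/kg per compound) or oral gavage (0.5 mg/kg per compound) as a cassette, in DMSO/PEG 200/water. Serial retro-orbital blood was drawn under isoflurane from 3 animals per route at 0.1 (iv), 0.25 (po), 0.5, 1, 2, 4 and 6 h. Plasma was quantified by LC–MS/MS.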

[2] = AUC in NMRI mouse at 0.2 mg/kg, iv; assay type: ADME, organism-based; design: dose 0.2 mg/kg, route intravenous; conditions: plasma; outline: as §1
[3] = Clearance in Wistar rat at 0.2 mg/kg, iv; assay type: ADME, organism-based; design: dose 0.2 mg/kg, route intravenous; conditions: in vivo
Outline: (§2)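 Male Wistar rats (n = 6) received cassette dosing, either iv bolus at 0.2 mg/kg or oral gavage at 0.5 mg/kg per compound, in DMSO/PEG 200/water. Plasma levels were measured by UPLC–MS/MS.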

[4] = AUC in Wistar rat at 0.5 mg/kg, po; assay type: ADME, organism-based; design: dose 0.5 mg/kg, route oral; conditions: plasma; outline: as §2
[5] = target: T1, Poly [ADP-ribose] polymerase tankyrase-2 (Homo sapiens, UniProt Q9H2K2); test: Inhibition of GST-tagged TNKS2 (873 to 1166 aa) (unknown origin) after 90 mins by HTRF assay
T1 sequence (Q9H2K2 whole entry): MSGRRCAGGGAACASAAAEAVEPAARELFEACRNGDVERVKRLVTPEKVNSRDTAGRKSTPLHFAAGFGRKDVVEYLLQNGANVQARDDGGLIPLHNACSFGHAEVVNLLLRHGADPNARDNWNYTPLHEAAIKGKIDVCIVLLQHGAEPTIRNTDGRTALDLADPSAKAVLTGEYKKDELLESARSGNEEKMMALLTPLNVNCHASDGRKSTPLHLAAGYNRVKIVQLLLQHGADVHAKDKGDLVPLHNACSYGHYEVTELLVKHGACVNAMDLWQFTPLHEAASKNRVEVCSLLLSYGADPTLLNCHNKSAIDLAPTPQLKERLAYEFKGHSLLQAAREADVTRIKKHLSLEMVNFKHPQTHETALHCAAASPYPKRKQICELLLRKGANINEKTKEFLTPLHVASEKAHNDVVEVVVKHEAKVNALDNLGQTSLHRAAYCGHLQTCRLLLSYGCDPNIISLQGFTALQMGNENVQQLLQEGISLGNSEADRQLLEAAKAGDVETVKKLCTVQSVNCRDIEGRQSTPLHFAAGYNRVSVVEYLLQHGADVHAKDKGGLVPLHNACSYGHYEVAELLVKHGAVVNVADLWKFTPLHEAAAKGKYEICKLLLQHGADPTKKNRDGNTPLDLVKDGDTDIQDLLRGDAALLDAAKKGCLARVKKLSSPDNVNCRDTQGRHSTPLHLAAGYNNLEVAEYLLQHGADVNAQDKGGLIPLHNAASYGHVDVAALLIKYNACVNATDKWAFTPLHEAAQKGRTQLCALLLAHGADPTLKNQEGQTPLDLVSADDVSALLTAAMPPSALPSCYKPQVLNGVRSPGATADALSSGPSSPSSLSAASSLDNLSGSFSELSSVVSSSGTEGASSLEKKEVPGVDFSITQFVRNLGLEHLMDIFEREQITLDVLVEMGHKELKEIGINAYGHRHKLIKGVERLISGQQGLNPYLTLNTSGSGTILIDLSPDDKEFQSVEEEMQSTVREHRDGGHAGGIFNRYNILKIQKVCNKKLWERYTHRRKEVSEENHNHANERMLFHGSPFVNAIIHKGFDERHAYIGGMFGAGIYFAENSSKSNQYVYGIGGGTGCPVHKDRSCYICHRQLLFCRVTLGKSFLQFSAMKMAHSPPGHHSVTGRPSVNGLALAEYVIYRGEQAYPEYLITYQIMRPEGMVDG

Cytochrome P450 2C8 = target: T2, Cytochrome P450 2C8 (Homo sapiens, UniProt P10632); test: Inhibition of CYP2C8 (unknown origin); assay type: ADME
T2 sequence (P10632 whole entry): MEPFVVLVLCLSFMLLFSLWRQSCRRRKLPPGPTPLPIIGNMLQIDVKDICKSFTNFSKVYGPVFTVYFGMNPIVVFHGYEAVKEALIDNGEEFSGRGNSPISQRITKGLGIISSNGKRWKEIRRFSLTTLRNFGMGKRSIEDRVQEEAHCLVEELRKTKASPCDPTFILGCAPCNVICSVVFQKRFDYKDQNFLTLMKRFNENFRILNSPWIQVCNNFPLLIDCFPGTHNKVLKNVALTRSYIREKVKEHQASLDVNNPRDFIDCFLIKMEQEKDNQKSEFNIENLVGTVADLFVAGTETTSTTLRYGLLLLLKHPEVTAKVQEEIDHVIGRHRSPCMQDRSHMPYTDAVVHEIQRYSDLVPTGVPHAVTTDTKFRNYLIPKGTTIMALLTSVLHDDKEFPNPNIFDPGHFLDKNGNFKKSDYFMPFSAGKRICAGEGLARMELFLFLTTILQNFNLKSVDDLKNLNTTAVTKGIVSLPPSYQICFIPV

Plasma = test: Drug uptake in plasma of human COLO205-F1756 clone 4 cells harboring APC mutant xenografted CrTac:NCr-Foxn1nu mouse at 70 mg/kg, po bid for 9 days measured after 2 to 6 hrs; assay type: ADME, organism-based, COLO 205; design: dose 70 mg/kg, route oral; conditions: in vivo
Outline: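 In COLO205-F1756 clone 4 xenograft-bearing nude mice dosed orally at 70 mg/kg bid, cardiac blood and tumours were taken 2 and 6 h after the final dose. Tumours were homogenized in 3 v/w PBS, methanol-extracted with internal standard, and total levels were measured by UPLC–MS/MS (MRM, positive ion).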

in vivo = conditions: Wistar, rat, iv, 0.2 mg/kg

Cn1cc(-c2ccc(-c3cncc(Cl)c3N3CCC4(CCNC4=O)CC3)cc2)cn1 gave a clearance [1] of 31 mL/min/kg, an AUC [2] of 107 ng·h/mL and a clearance [3] of 26 mL/min/kg. The AUC [4] was 288 ng·h/mL, the IC50 [5] was 15 µM and the “inhibition (INH)” value (Cytochrome P450 2C8) was “Not Active”. For the same molecule, the Drug uptake (Plasma) was “Active” and the half-life (in vivo) was 58.2 min.

Source: ChEMBL document CHEMBL3407438, “Discovery of potent, orally bioavailable, small-molecule inhibitors of WNT signaling from a cell-based pathway screen” (J Med Chem, 2015)
